{
  "source": "ChEMBL document CHEMBL4834426",
  "about": "“Antimalarial Benzimidazole Derivatives Incorporating Phenolic Mannich Base Side Chains Inhibit Microtubule and Hemozoin Formation: Structure-Activity Relationship and In Vivo Oral Efficacy Studies” (J Med Chem, 2021)",
  "key": {"[1]": {"assay": "Cmax in Balb/c mouse at 10 mg/kg, po measured up to 24 hrs by LC-MS/MS analysis", "assay_type": "ADME, organism-based", "set-up": "route oral, dose 10 mg/kg, time <=24", "conditions": "in vivo", "method_in_brief": "(§1)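 Male Balb/c mice, not fasted, food and water ad libitum; single oral dose. Tail-vein blood into heparinized tubes at 0.5, 1, 3, 5, 7, 9 and 24 h, stored at −80 °C. Whole blood protein-precipitated with acetonitrile containing internal standard, analyzed by LC−MS/MS (LOQ 2 ng/mL). Parameters by noncompartmental analysis with curve stripping. Mean of three mice per point.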"}, "[2]": {"system": "Plasmodium falciparum NF54", "assay": "Inhibition of tubulin polymerization in […] Plasmodium falciparum NF54 early gametocytes at 2400 nM incubated for 24 hrs by tubulin tracker Oregon Green staining method", "method_in_brief": "(§2)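 Treatment at 600 nM for asexual parasites (~1% parasitemia, 5% hematocrit, sorbitol-synchronized rings) or 2400 nM for early gametocytes (~2% gametocytemia, 2% hematocrit, 20% I/60% II/20% III). 24 h at 37 °C, 90% N₂/5% CO₂/5% O₂, DMSO <0.1%. Stained with 250 nM Tubulin Tracker Oregon Green 488 for 30 min and Hoechst (100 nM) for 10 min. PBS-washed, imaged live by confocal microscopy. Colchicine (20 μM) positive control.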"}, "[3]": {"assay": "Metabolic stability in human liver microsomes assessed as compound remaining at 1 uM incubated for 30 mins by LC-MS/MS analysis", "assay_type": "ADME, Microsome", "conditions": "read-out: Stabilty", "method_in_brief": "(§3)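 Single-point design: 1 μM compound with 0.4 mg/mL liver microsomes in 0.1 M phosphate buffer pH 7.4 for 30 min. Quenched with ice-cold acetonitrile containing carbamazepine internal standard, centrifuged, analyzed by LC−MS/MS. Percent remaining from internal-standard-corrected peak areas at 30 min versus 0 min. Propranolol, midazolam and MMV390048 as controls.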"}, "Plasmodium falciparum [4]": {"system": "Plasmodium falciparum", "assay": "Antiplasmodial activity against […] Plasmodium falciparum NF54 late gametocytes transfected with GFP-Luc […] incubated for 48 hrs by microscopy based luciferase reporter gene assay relative to control", "assay_type": "functional, organism-based", "conditions": "NF54, 48 h", "method_in_brief": "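Transgenic NF54-Pfs16-GFP-Luc gametocytes, read by luciferase reporter. Early assays were set up on day 5 (50% stage II/50% stage III) and late assays on day 10 (40% stage IV/60% stage V). Luciferin was added to lysates at room temperature and bioluminescence read. Methylene blue (5 μM) was the reference. Single-point screens at 1 and 5 μM used n=1 in technical triplicate. IC₅₀ came from a normalized nonlinear fit, n≥3 in triplicate.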"}, "Plasmodium falciparum [5]": {"system": "Plasmodium falciparum", "assay": "Antiplasmodial activity against […] Plasmodium falciparum NF54 early gametocytes transfected with GFP-Luc […] at 5 uM incubated for 48 hrs by microscopy based luciferase reporter gene assay relative to control", "assay_type": "functional", "method_in_brief": "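NF54-Pfs16-GFP-Luc gametocytes, assays set up day 5 (early, stage II/III) or day 10 (late, stage IV/V). Culture at 2−3% gametocytemia, 1.5% hematocrit, 48 h drug exposure at 37 °C under 90% N₂/5% O₂/5% CO₂. Lysates mixed with luciferin; bioluminescence read with 10 s integration. Dual-point: one biological repeat in technical triplicate. Methylene blue (5 μM) reference.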"}, "[6]": {"assay": "Half life in Balb/c mouse at 10 mg/kg, po measured up to 24 hrs by LC-MS/MS analysis", "assay_type": "ADME, organism-based", "conditions": "in vivo", "method_in_brief": "as §1"}, "Plasmodium falciparum [7]": {"system": "Plasmodium falciparum", "assay": "Antimalarial activity against asexual blood stage multi drug-resistant Plasmodium falciparum K1 infected in erythrocytes assessed as reduction in parasitemia incubated up to 72 hrs by [3H]hypoxanthine incorporation assay", "assay_type": "functional, organism-based", "method_in_brief": "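[³H]-Hypoxanthine incorporation assay (modified) on asexual blood-stage P. falciparum in vitro. IC₅₀ values are means of ≥2 independent experiments.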"}, "[8]": {"assay": "Clearance in Balb/c mouse at 3 mg/kg, iv measured up to 24 hrs by LC-MS/MS analysis", "assay_type": "ADME, organism-based", "conditions": "in vivo", "method_in_brief": "(§4)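 Intravenous dosing in male Balb/c mice, fed ad libitum. Tail-vein blood sampled into heparinized tubes at 0.17, 0.5, 1, 3, 5, 7, 9 and 24 h, frozen at −80 °C. Blood extracted by acetonitrile protein precipitation with internal standard; LC−MS/MS quantitation, LOQ 2 ng/mL. Noncompartmental analysis based on curve stripping.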"}, "[9]": {"assay": "Half life in Balb/c mouse at 3 mg/kg, iv measured up to 24 hrs by LC-MS/MS analysis", "assay_type": "ADME, organism-based", "conditions": "in vivo", "method_in_brief": "as §4"}, "[10]": {"assay": "AUC (0 to t) in Balb/c mouse at 10 mg/kg, po measured up to 24 hrs by LC-MS/MS analysis", "assay_type": "ADME, organism-based", "set-up": "dose 10 mg/kg, time <=24", "conditions": "in vivo", "method_in_brief": "as §1"}, "[11]": {"assay": "Volume of distribution at steady state in Balb/c mouse at 3 mg/kg, iv measured up to 24 hrs by LC-MS/MS analysis", "assay_type": "ADME, organism-based", "conditions": "in vivo, read-out: Vdss", "method_in_brief": "as §4"}, "[12]": {"assay": "Metabolic stability in mouse liver microsomes assessed as compound remaining at 1 uM incubated for 30 mins by LC-MS/MS analysis", "assay_type": "ADME, Microsome", "conditions": "read-out: Stabilty", "method_in_brief": "as §3"}, "[13]": {"assay": "Oral bioavailability in Balb/c mouse at 10 mg/kg measured up to 24 hrs by LC-MS/MS analysis", "assay_type": "ADME, organism-based", "conditions": "in vivo", "method_in_brief": "as §1"}, "Hemozoin": {"system": "Hemozoin", "assay": "Inhibition of Beta-hematin in early ring stage Plasmodium falciparum parasitized red blood cells assessed as hemozoin formation formation after 32 hrs by Giemsa staining based haemocytometric counting method"}, "[14]": {"system": "Plasmodium falciparum NF54", "assay": "Inhibition of tubulin polymerization in asexual stage (II) Plasmodium falciparum NF54 early gametocytes at 2400 nM incubated for 24 hrs by tubulin tracker Oregon Green staining method", "method_in_brief": "as §2"}},
  "note": "Active and inactive are the calls of the source. The calls are words filed in the database; no cut-off is given here.",
  "data": [
    {"smiles": "CCNCc1cc(Cl)cc(Nc2nc3cc(F)c(F)cc3n2Cc2ccc(C(F)(F)F)cc2)c1O", "values": [
      {"measurement": "Cmax", "setting": "[1]", "result": 0.4, "unit": "µM"},
      {"measurement": "inhibition", "setting": "[2]", "result": "Active"},
      {"measurement": "remaining at 0.5 h, 1 µM", "setting": "[3]", "result": "> 99", "unit": "%"},
      {"measurement": "IC50", "setting": "Plasmodium falciparum [4]", "result": "> 5", "unit": "µM"},
      {"measurement": "inhibition at 5 µM", "setting": "Plasmodium falciparum [5]", "result": 91, "unit": "%"},
      {"measurement": "half-life", "setting": "[6]", "result": 8.3, "unit": "h"},
      {"measurement": "IC50", "setting": "Plasmodium falciparum [7]", "result": 0.08, "unit": "µM"},
      {"measurement": "clearance", "setting": "[8]", "result": 0.756, "unit": "L/h/kg"},
      {"measurement": "half-life", "setting": "[9]", "result": 6.3, "unit": "h"},
      {"measurement": "AUCt", "setting": "[10]", "result": 321, "unit": "µmol·min/L"},
      {"measurement": "Vd", "setting": "[11]", "result": 5.8, "unit": "L/kg"},
      {"measurement": "remaining at 0.5 h, 1 µM", "setting": "[12]", "result": 86, "unit": "%"},
      {"measurement": "bioavailability", "setting": "[13]", "result": 24, "unit": "%"},
      {"measurement": "Activity", "setting": "Hemozoin", "result": "inactive"},
      {"measurement": "inhibition", "setting": "[14]", "result": "Active"}
    ]}
  ]
}
